Measurements reported in ChEMBL document CHEMBL5653631, “A Potent and Selective ULK1 Inhibitor Suppresses Autophagy and Sensitizes Cancer Cells to Nutrient Stress” (iScience, 2018).
Each block holds one compound with its values, some of them ahead of it.

Assays:
[1] = target: Serine/threonine-protein kinase PAK 2 (Homo sapiens) (UniProt Q13177); experiment: Inhibition of human recombinant PAK2 at 500 nM related to control ULK1
[2] = target: Receptor tyrosine-protein kinase erbB-2 (Homo sapiens) (UniProt P04626); experiment: Inhibition of human recombinant ErbB2 at 500 nM in presence of ATP by radiometric assay relative to control
Chain of Receptor tyrosine-protein kinase erbB-2 (Homo sapiens) (P04626 whole entry): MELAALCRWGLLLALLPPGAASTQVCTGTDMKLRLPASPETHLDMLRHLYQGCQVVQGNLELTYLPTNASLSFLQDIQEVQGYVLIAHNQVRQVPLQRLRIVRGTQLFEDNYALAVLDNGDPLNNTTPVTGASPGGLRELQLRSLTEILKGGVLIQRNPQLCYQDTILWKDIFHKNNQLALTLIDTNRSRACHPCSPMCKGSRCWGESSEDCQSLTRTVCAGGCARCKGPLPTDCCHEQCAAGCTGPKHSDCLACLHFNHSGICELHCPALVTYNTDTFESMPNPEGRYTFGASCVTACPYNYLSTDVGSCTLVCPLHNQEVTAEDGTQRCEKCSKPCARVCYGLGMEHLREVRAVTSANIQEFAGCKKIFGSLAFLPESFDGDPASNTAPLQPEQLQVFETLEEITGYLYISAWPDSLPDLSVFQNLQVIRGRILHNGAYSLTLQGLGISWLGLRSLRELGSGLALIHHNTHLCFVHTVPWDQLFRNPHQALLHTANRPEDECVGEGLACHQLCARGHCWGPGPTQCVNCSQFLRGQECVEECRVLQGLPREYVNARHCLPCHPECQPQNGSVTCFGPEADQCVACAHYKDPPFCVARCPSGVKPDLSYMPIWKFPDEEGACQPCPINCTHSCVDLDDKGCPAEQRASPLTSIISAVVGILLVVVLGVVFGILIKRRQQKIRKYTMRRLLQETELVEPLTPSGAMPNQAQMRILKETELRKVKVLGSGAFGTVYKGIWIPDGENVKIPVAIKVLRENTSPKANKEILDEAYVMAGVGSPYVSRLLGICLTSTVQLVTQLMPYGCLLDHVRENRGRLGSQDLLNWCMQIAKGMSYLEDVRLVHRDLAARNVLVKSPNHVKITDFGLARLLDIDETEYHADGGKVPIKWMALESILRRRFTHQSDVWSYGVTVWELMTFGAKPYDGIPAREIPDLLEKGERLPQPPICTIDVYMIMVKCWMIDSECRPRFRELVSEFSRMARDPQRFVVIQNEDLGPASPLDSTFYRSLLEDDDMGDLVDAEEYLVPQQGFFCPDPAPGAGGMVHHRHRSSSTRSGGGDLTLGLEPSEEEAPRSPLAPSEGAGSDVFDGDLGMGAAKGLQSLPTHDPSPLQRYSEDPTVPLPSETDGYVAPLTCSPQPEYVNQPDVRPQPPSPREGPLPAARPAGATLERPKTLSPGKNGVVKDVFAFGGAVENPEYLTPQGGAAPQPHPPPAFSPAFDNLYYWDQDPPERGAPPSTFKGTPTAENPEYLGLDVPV

[3] = target: Tyrosine-protein kinase JAK2 (Homo sapiens) (UniProt O60674); experiment: Inhibition of human recombinant JAK2 at 500 nM in presence of ATP by radiometric assay relative to control
Chain of Tyrosine-protein kinase JAK2 (Homo sapiens) (O60674 whole entry): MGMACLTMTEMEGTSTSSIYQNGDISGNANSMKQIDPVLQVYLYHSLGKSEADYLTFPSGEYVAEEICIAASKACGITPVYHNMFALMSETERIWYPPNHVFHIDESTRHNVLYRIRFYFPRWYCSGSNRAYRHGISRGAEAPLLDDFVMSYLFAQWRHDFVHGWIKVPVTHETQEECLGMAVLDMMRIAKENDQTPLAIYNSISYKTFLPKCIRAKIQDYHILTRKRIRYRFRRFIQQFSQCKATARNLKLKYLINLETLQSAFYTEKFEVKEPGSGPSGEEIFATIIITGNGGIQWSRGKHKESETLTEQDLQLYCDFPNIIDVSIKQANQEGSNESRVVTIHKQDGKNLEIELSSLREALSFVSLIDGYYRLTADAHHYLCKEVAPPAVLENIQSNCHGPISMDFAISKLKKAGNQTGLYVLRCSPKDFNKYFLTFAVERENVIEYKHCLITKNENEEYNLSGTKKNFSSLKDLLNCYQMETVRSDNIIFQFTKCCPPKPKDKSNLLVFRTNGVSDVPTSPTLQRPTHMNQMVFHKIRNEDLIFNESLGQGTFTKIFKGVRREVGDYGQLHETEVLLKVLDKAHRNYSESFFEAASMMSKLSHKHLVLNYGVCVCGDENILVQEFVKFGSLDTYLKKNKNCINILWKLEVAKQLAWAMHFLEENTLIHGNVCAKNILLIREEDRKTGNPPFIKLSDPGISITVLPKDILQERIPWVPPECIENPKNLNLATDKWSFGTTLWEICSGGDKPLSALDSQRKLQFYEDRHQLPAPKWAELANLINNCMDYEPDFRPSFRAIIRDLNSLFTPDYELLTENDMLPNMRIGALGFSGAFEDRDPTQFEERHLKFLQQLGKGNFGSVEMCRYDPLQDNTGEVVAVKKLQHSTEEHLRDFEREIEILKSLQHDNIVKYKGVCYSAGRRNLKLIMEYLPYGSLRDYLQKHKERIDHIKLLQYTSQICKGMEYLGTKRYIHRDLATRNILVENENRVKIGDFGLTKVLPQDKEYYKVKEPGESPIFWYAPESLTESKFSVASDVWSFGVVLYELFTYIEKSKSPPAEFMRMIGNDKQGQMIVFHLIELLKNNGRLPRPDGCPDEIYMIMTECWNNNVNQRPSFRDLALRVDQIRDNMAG

[4] = target: RAC-beta serine/threonine-protein kinase (Homo sapiens) (UniProt P31751); experiment: Inhibition of human recombinant AKT2 at 500 nM in presence of ATP by radiometric assay relative to control
Chain of RAC-beta serine/threonine-protein kinase (Homo sapiens) (P31751 whole entry): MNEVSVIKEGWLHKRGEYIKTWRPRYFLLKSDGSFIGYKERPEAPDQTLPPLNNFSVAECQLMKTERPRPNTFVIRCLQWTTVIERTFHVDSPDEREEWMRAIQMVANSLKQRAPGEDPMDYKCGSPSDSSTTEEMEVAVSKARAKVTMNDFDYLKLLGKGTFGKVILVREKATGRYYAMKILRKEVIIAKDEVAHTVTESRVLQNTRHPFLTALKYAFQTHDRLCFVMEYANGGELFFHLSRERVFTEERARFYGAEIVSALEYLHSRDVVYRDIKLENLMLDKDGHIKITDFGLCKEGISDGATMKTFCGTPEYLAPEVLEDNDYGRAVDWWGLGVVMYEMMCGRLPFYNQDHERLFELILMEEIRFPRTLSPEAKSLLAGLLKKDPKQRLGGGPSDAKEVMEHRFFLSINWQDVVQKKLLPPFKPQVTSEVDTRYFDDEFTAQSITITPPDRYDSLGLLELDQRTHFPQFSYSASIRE
Outline: (§1)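 Panel of 327 recombinant human kinases in radiometric activity assays, each screened in duplicate at a single inhibitor concentration; percent activity remaining relative to vehicle control, percent inhibition taken as 100 minus activity remaining.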

[5] = target: Tyrosine-protein kinase Lyn (Homo sapiens) (UniProt P07948); experiment: Inhibition of human recombinant LYN at 500 nM related to control ULK1
Chain of Tyrosine-protein kinase Lyn (Homo sapiens) (P07948 2-512 limits assumed): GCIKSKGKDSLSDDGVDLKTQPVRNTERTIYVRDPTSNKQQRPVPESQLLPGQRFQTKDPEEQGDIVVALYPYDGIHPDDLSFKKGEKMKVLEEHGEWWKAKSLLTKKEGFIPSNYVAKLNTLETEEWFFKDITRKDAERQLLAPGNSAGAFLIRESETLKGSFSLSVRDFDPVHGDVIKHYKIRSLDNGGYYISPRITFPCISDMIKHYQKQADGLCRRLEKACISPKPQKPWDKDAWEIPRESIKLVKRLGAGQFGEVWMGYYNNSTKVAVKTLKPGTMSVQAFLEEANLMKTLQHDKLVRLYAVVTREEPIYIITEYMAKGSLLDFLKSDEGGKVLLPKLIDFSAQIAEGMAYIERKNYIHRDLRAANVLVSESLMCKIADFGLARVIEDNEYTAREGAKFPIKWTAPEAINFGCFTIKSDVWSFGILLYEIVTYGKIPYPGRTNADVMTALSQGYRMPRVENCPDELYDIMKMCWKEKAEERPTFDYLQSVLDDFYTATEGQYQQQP

[6] = target: Protein kinase C alpha type (Homo sapiens) (UniProt P17252); experiment: Inhibition of human recombinant PKCa at 500 nM in presence of ATP by radiometric assay relative to control
[7] = target: 5'-AMP-activated protein kinase catalytic subunit alpha-2 (Homo sapiens) (UniProt P54646); experiment: Inhibition of human recombinant AMPKa2 at 500 nM in presence of ATP by radiometric assay relative to control
Chain of 5'-AMP-activated protein kinase catalytic subunit alpha-2 (Homo sapiens) (P54646 whole entry, looked up): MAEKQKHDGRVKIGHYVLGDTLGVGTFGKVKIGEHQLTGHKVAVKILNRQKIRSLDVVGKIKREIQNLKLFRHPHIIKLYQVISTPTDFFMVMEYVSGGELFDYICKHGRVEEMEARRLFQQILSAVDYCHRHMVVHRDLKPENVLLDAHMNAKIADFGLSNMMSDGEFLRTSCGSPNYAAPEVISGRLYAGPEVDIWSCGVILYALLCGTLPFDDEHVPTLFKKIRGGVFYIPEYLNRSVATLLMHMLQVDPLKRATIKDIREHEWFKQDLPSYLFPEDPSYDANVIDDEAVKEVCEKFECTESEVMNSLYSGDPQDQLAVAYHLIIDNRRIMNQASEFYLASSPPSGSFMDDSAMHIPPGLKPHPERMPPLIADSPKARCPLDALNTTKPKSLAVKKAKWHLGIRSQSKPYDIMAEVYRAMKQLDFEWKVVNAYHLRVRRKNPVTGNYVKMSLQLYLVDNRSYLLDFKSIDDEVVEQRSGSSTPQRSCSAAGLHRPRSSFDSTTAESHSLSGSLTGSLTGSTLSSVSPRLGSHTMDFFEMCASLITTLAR
Outline: (§2)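 Panel of 327 recombinant human kinases, each assayed in vitro by radiometric activity assay in duplicate at a single inhibitor concentration per compound, chosen with reference to its ULK1 inhibition. Activity remaining was expressed as percent of vehicle control, and percent inhibition was calculated as 100 minus percent activity remaining.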

[8] = target: PAS domain-containing serine/threonine-protein kinase (Homo sapiens) (UniProt Q96RG2); experiment: Inhibition of human recombinant PASK at 500 nM in presence of ATP by radiometric assay relative to control
[9] = target: Maternal embryonic leucine zipper kinase (Homo sapiens) (UniProt Q14680); experiment: Inhibition of human recombinant MELK at 40 nM in presence of ATP by radiometric assay relative to control
[10] = target: RAC-alpha serine/threonine-protein kinase (Homo sapiens) (UniProt P31749); experiment: Inhibition of human recombinant AKT1 at 40 nM in presence of ATP by radiometric assay relative to control; outline: as §1
Chain of RAC-alpha serine/threonine-protein kinase (Homo sapiens) (P31749 whole entry): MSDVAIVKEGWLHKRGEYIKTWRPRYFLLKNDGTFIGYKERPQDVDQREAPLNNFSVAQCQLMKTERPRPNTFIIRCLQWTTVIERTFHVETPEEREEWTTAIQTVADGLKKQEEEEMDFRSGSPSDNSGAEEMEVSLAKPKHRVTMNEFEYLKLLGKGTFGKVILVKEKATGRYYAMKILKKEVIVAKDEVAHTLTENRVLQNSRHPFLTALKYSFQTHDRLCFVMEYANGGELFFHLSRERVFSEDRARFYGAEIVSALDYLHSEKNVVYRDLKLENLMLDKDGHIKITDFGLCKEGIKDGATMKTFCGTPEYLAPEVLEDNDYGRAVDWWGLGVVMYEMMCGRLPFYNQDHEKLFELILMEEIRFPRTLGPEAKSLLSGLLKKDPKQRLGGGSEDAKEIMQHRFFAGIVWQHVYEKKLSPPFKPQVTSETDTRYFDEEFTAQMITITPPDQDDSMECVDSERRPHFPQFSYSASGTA

[11] = target: Tyrosine-protein kinase SYK (Homo sapiens) (UniProt P43405); experiment: Inhibition of human recombinant SYK at 40 nM in presence of ATP by radiometric assay relative to control
[12] = target: T1, Serine/threonine-protein kinase A-Raf (Homo sapiens) (UniProt P10398); experiment: Inhibition of human recombinant ARAF at 40 nM in presence of ATP by radiometric assay relative to control; outline: as §2
T1 sequence (whole entry): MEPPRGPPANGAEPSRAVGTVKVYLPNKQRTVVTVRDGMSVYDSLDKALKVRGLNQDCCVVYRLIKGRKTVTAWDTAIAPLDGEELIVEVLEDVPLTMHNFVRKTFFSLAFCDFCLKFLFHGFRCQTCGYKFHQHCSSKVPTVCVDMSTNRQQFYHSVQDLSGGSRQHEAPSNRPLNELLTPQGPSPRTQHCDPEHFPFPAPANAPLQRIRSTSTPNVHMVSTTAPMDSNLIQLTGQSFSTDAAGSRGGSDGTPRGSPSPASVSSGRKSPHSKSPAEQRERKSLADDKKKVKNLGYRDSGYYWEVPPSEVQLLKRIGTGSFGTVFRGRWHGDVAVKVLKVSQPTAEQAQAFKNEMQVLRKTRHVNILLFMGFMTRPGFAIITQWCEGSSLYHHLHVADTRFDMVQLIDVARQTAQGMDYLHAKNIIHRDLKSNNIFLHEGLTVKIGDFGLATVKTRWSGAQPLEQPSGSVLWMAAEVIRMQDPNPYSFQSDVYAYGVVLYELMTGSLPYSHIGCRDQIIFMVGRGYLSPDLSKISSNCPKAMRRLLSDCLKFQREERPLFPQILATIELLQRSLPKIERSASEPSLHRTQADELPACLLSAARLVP

[13] = target: T2, Tyrosine-protein kinase JAK3 (Homo sapiens) (UniProt P52333); experiment: Inhibition of human recombinant JAK3 at 15 nM in presence of ATP by radiometric assay relative to control
T2 sequence (whole entry): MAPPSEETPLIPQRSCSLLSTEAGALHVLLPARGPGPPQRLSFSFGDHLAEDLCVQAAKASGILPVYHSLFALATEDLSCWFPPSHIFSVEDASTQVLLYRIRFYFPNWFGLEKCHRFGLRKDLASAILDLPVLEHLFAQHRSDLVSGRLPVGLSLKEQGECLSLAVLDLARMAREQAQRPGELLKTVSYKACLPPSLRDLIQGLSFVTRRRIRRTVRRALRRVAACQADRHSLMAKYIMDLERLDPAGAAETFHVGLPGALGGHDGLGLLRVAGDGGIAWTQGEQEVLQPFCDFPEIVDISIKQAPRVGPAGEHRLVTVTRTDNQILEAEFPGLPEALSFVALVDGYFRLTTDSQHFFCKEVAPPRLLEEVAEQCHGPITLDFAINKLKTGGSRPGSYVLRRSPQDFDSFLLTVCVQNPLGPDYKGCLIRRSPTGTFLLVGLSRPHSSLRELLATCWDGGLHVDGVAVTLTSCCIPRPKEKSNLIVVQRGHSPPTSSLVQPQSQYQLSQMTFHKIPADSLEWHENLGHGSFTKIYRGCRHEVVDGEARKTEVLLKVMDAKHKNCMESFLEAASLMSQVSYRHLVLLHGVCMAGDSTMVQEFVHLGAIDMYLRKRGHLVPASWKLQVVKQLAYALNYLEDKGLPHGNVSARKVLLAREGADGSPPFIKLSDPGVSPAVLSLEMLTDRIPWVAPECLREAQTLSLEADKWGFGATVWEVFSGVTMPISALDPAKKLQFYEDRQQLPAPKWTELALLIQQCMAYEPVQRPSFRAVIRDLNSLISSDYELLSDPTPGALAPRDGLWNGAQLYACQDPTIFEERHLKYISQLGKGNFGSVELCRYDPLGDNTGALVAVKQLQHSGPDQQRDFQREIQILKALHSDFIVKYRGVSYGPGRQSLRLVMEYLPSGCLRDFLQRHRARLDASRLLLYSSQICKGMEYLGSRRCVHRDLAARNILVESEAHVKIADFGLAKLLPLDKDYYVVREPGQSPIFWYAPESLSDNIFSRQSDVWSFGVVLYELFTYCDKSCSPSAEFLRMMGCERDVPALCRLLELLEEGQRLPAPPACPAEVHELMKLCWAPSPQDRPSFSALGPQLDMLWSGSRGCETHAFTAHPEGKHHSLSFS

[14] = target: Activated CDC42 kinase 1 (Homo sapiens) (UniProt Q07912); experiment: Inhibition of human recombinant ACK at 15 nM related to control ULK1

Chain of Serine/threonine-protein kinase PAK 2 (Homo sapiens) (Q13177 whole entry): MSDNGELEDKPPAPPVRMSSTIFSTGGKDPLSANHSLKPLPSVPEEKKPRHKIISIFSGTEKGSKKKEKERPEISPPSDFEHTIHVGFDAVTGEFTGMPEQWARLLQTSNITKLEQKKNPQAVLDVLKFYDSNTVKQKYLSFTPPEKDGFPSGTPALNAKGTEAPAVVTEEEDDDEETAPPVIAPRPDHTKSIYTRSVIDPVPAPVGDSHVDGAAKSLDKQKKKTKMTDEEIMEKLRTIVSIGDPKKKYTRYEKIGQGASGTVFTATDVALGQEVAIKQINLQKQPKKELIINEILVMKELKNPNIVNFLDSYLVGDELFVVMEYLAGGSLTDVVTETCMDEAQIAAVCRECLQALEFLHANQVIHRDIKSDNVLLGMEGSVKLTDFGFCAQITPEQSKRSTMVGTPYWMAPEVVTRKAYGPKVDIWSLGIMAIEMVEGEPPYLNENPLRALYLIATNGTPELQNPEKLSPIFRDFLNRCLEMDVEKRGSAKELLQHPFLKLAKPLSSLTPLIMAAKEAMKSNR

fold change (FC) [1]: 0.19 | inhibition [2]: 0% | inhibition [3]: 78% | inhibition [4]: 7% | fold change (FC) [5]: 0.41 | inhibition [6]: 0% | inhibition [7]: 57% | inhibition [8]: 10%
Structure (SMILES): CNC(=O)c1ccccc1Oc1nc(Nc2cc(OC)c(OC)c(OC)c2)ncc1Br

inhibition [9]: 20% | inhibition [10]: 0% | inhibition [11]: 0% | inhibition [12]: 0%
Structure (SMILES): O=C(N[C@@H](C1CC1)C(F)(F)F)c1cc(-c2cnn3cc(-c4ccc(F)cc4)cnc23)cs1

inhibition [13]: 0% | fold change (FC) [14]: 0
Structure (SMILES): CC(C)[C@H](NC(=O)c1cc(-c2cnn3cc(-c4ccc(OCCN5CCCCC5)cc4)cnc23)cs1)C(F)(F)F
